Test results published in ChEMBL document CHEMBL3286187, “Synthesis, antibacterial and antitubercular activities of benzimidazole bearing substituted 2-pyridone motifs” (Eur J Med Chem, 2014).
Converted amounts (≈) assume the structure as drawn.

Legend:
[1] = tested on: Mycobacterium tuberculosis; assay: Antitubercular activity against Mycobacterium tuberculosis H37Rv ATCC 27294 after 5 to 8 days by BACTEC 12B method; assay type: functional
Escherichia coli = assay: Antimicrobial activity against Escherichia coli MTCC-443 after 24 hrs by broth dilution method; assay type: functional; settings: MTCC-443, 24 h
Method in brief: (§1)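 NCCLS broth dilution in Mueller Hinton broth with 2% DMSO as vehicle. Primary screen at 1000, 500 and 250 µg/mL; actives retested at 200 to 6.25 µg/mL. Inoculum 10⁶ CFU/mL, set by turbidity. Incubated 24 h at 37 °C; growth read visually and spectrophotometrically. MIC is the lowest concentration arresting growth. Chloramphenicol was the positive control; DMSO and water were negative controls.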

Staphylococcus aureus [2] = assay: Antimicrobial activity against Staphylococcus aureus MTCC-96 after 24 hrs by broth dilution method; assay type: functional; settings: MTCC-96, 24 h; method in brief: as §1
Streptococcus pyogenes = assay: Antimicrobial activity against Streptococcus pyogenes MTCC-442 after 24 hrs by broth dilution method; assay type: functional; settings: MTCC-442, 24 h; method in brief: as §1
Vero = assay: Cytotoxicity against african green monkey Vero cells after 72 hrs by MTS-PMS method; assay type: cell-based; settings: Chlorocebus sabaeus
Method in brief: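 Vero cells in DMEM with 10% FBS at 37 °C, 5% CO2, diluted to 10^6 cells/mL. Threefold serial dilutions gave final […] to 0.12 µg/mL with 1% DMSO. Incubated 72 h, washed with HBSS, then MTS-PMS (100:20) added for 3 h; absorbance read at 490 nm. Triplicate wells, assay repeated three times. Controls set as 100% viability; IC50 taken as 50% growth inhibition.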

Pseudomonas aeruginosa = assay: Antimicrobial activity against Pseudomonas aeruginosa MTCC-1688 after 24 hrs by broth dilution method; assay type: functional; settings: MTCC-1688, 24 h; method in brief: as §1
Staphylococcus aureus [3] = assay: Ratio of chloramphenicol MIC to compound MIC for methicillin-resistant Staphylococcus aureus ATCC 43300 after 24 hrs by broth dilution method; assay type: functional
Staphylococcus aureus [4] = assay: Antimicrobial activity against methicillin-resistant Staphylococcus aureus ATCC 43300 after 24 hrs by broth dilution method; assay type: functional; settings: ATCC 43300, 24 h
Method in brief: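 Broth dilution per NCCLS in Mueller Hinton broth; compounds in 2% DMSO, 1000 µg/mL stock; primary screen 1000, 500, 250 µg/mL, then secondary dilutions 200 to 6.25 µg/mL. Inoculum 10⁶ CFU/mL by turbidity; 24 h at 37 °C, growth read visually and spectrophotometrically. MIC = lowest concentration arresting growth. DMSO/water negative control; chloramphenicol positive control.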

Staphylococcus aureus [5] = assay: Ratio of ciprofloxacin MIC to compound MIC for methicillin-resistant Staphylococcus aureus ATCC 43300 after 24 hrs by broth dilution method; assay type: functional

Structure (SMILES)	MIC [1]	MIC (Escherichia coli)	MIC (Staphylococcus aureus [2])	MIC (Streptococcus pyogenes)	IC50 (Vero)	MIC (Pseudomonas aeruginosa)	Ratio (Staphylococcus aureus [3])	MIC (Staphylococcus aureus [4])	Ratio (Staphylococcus aureus [5])
C/C(=N\n1c(/N=C/c2ccc(C)cc2)c(C#N)c(-c2ccc([N+](=O)[O-])cc2)c(C#N)c1=O)c1nc2ccccc2[nH]1	6.28 µg/mL (≈ 11.6 µM)	250 µg/mL (≈ 462 µM)	250 µg/mL (≈ 462 µM)	125 µg/mL (≈ 231 µM)	> 39.4 µg/mL	250 µg/mL (≈ 462 µM)	–	–	–
C/C(=N\n1c(/N=C/c2ccccc2)c(C#N)c(-c2ccc([N+](=O)[O-])cc2)c(C#N)c1=O)c1nc2ccccc2[nH]1	35.2 µg/mL (≈ 66.9 µM)	500 µg/mL (≈ 950 µM)	500 µg/mL (≈ 950 µM)	500 µg/mL (≈ 950 µM)	17.6 µg/mL (≈ 33.4 µM)	500 µg/mL (≈ 950 µM)	–	–	–
C/C(=N\n1c(/N=C/c2cccc(C)c2)c(C#N)c(-c2ccc([N+](=O)[O-])cc2)c(C#N)c1=O)c1nc2ccccc2[nH]1	2.07 µg/mL (≈ 3.83 µM)	100 µg/mL (≈ 185 µM)	100 µg/mL (≈ 185 µM)	100 µg/mL (≈ 185 µM)	> 39.4 µg/mL	100 µg/mL (≈ 185 µM)	–	–	–
C/C(=N\n1c(/N=C/c2cccc(Br)c2)c(C#N)c(-c2ccc([N+](=O)[O-])cc2)c(C#N)c1=O)c1nc2ccccc2[nH]1	10.3 µg/mL (≈ 17 µM)	25 µg/mL (≈ 41.3 µM)	12.5 µg/mL (≈ 20.6 µM)	25 µg/mL (≈ 41.3 µM)	> 39.4 µg/mL	25 µg/mL (≈ 41.3 µM)	4	12.5 µg/mL (≈ 20.6 µM)	2
C/C(=N\n1c(/N=C/c2ccc([N+](=O)[O-])cc2)c(C#N)c(-c2ccc([N+](=O)[O-])cc2)c(C#N)c1=O)c1nc2ccccc2[nH]1	32.2 µg/mL (≈ 56.4 µM)	1000 µg/mL (≈ 1750 µM)	500 µg/mL (≈ 875 µM)	500 µg/mL (≈ 875 µM)	16.1 µg/mL (≈ 28.1 µM)	1000 µg/mL (≈ 1750 µM)	–	–	–
C/C(=N\n1c(/N=C/c2ccc(Br)cc2)c(C#N)c(-c2ccc([N+](=O)[O-])cc2)c(C#N)c1=O)c1nc2ccccc2[nH]1	13.8 µg/mL (≈ 22.8 µM)	50 µg/mL (≈ 82.6 µM)	25 µg/mL (≈ 41.3 µM)	50 µg/mL (≈ 82.6 µM)	> 39.4 µg/mL	50 µg/mL (≈ 82.6 µM)	8	6.25 µg/mL (≈ 10.3 µM)	4
C/C(=N\n1c(/N=C/c2cccc([N+](=O)[O-])c2)c(C#N)c(-c2ccc([N+](=O)[O-])cc2)c(C#N)c1=O)c1nc2ccccc2[nH]1	28.3 µg/mL (≈ 49.6 µM)	250 µg/mL (≈ 437 µM)	250 µg/mL (≈ 437 µM)	500 µg/mL (≈ 875 µM)	27.6 µg/mL (≈ 48.3 µM)	500 µg/mL (≈ 875 µM)	–	–	–
C/C(=N\n1c(/N=C/c2ccc(F)cc2)c(C#N)c(-c2ccc([N+](=O)[O-])cc2)c(C#N)c1=O)c1nc2ccccc2[nH]1	27.1 µg/mL (≈ 49.8 µM)	250 µg/mL (≈ 459 µM)	250 µg/mL (≈ 459 µM)	100 µg/mL (≈ 184 µM)	24.8 µg/mL (≈ 45.5 µM)	250 µg/mL (≈ 459 µM)	–	–	–
C/C(=N\n1c(/N=C/c2ccc(Cl)cc2)c(C#N)c(-c2ccc([N+](=O)[O-])cc2)c(C#N)c1=O)c1nc2ccccc2[nH]1	1.79 µg/mL (≈ 3.19 µM)	100 µg/mL (≈ 178 µM)	62.5 µg/mL (≈ 111 µM)	50 µg/mL (≈ 89.1 µM)	> 39.4 µg/mL	100 µg/mL (≈ 178 µM)	–	–	–
C/C(=N\n1c(/N=C/c2cccc(Cl)c2)c(C#N)c(-c2ccc([N+](=O)[O-])cc2)c(C#N)c1=O)c1nc2ccccc2[nH]1	0.85 µg/mL (≈ 1.52 µM)	50 µg/mL (≈ 89.1 µM)	25 µg/mL (≈ 44.6 µM)	50 µg/mL (≈ 89.1 µM)	> 39.4 µg/mL	62.5 µg/mL (≈ 111 µM)	–	> 50 µg/mL	–
O=C(O)c1cn(C2CC2)c2cc(N3CCNCC3)c(F)cc2c1=O [CIPROFLOXACIN]	–	25 µg/mL (≈ 75.4 µM)	50 µg/mL (≈ 151 µM)	50 µg/mL (≈ 151 µM)	–	–	–	–	–
C/C(=N\n1c(N)c(C#N)c(-c2ccc([N+](=O)[O-])cc2)c(C#N)c1=O)c1nc2ccccc2[nH]1	> 39.4 µg/mL	500 µg/mL (≈ 1140 µM)	500 µg/mL (≈ 1140 µM)	500 µg/mL (≈ 1140 µM)	–	500 µg/mL (≈ 1140 µM)	–	–	–
O=C(N[C@H](CO)[C@H](O)c1ccc([N+](=O)[O-])cc1)C(Cl)Cl [CHLORAMPHENICOL]	–	50 µg/mL (≈ 155 µM)	50 µg/mL (≈ 155 µM)	50 µg/mL (≈ 155 µM)	–	50 µg/mL (≈ 155 µM)	–	50 µg/mL (≈ 155 µM)	–
COc1cccc(/C=N/c2c(C#N)c(-c3ccc([N+](=O)[O-])cc3)c(C#N)c(=O)n2/N=C(\C)c2nc3ccccc3[nH]2)c1	18 µg/mL (≈ 32.3 µM)	250 µg/mL (≈ 449 µM)	100 µg/mL (≈ 180 µM)	250 µg/mL (≈ 449 µM)	24.2 µg/mL (≈ 43.5 µM)	500 µg/mL (≈ 898 µM)	–	–	–
NNC(=O)c1ccncc1 [ISONIAZID]	0.24 µg/mL (≈ 1.75 µM)	–	–	–	–	–	–	–	–
C/C(=N\n1c(/N=C/c2ccccc2C)c(C#N)c(-c2ccc([N+](=O)[O-])cc2)c(C#N)c1=O)c1nc2ccccc2[nH]1	9.17 µg/mL (≈ 17 µM)	250 µg/mL (≈ 462 µM)	125 µg/mL (≈ 231 µM)	100 µg/mL (≈ 185 µM)	34.5 µg/mL (≈ 63.9 µM)	250 µg/mL (≈ 462 µM)	–	–	–
C/C(=N\n1c(/N=C/c2cccc(O)c2)c(C#N)c(-c2ccc([N+](=O)[O-])cc2)c(C#N)c1=O)c1nc2ccccc2[nH]1	30.2 µg/mL (≈ 55.6 µM)	500 µg/mL (≈ 922 µM)	100 µg/mL (≈ 184 µM)	500 µg/mL (≈ 922 µM)	17 µg/mL (≈ 31.3 µM)	250 µg/mL (≈ 461 µM)	–	–	–
COc1ccc(/C=N/c2c(C#N)c(-c3ccc([N+](=O)[O-])cc3)c(C#N)c(=O)n2/N=C(\C)c2nc3ccccc3[nH]2)cc1	23.5 µg/mL (≈ 42.2 µM)	500 µg/mL (≈ 898 µM)	250 µg/mL (≈ 449 µM)	250 µg/mL (≈ 449 µM)	25.4 µg/mL (≈ 45.6 µM)	500 µg/mL (≈ 898 µM)	–	–	–
C/C(=N\n1c(/N=C/c2ccccc2O)c(C#N)c(-c2ccc([N+](=O)[O-])cc2)c(C#N)c1=O)c1nc2ccccc2[nH]1	31.6 µg/mL (≈ 58.3 µM)	500 µg/mL (≈ 922 µM)	500 µg/mL (≈ 922 µM)	250 µg/mL (≈ 461 µM)	19.8 µg/mL (≈ 36.6 µM)	500 µg/mL (≈ 922 µM)	–	–	–
C/C(=N\n1c(/N=C/c2ccccc2Cl)c(C#N)c(-c2ccc([N+](=O)[O-])cc2)c(C#N)c1=O)c1nc2ccccc2[nH]1	2.65 µg/mL (≈ 4.72 µM)	100 µg/mL (≈ 178 µM)	50 µg/mL (≈ 89.1 µM)	62.5 µg/mL (≈ 111 µM)	> 39.4 µg/mL	125 µg/mL (≈ 223 µM)	–	–	–
C/C(=N\n1c(/N=C/c2ccc(O)cc2)c(C#N)c(-c2ccc([N+](=O)[O-])cc2)c(C#N)c1=O)c1nc2ccccc2[nH]1	30.9 µg/mL (≈ 56.9 µM)	250 µg/mL (≈ 461 µM)	500 µg/mL (≈ 922 µM)	250 µg/mL (≈ 461 µM)	13.7 µg/mL (≈ 25.3 µM)	500 µg/mL (≈ 922 µM)	–	–	–
C/C(=N\NC(=O)CC#N)c1nc2ccccc2[nH]1	> 39.4 µg/mL	> 1000 µg/mL	1000 µg/mL (≈ 4150 µM)	1000 µg/mL (≈ 4150 µM)	–	> 1000 µg/mL	–	–	–
C/C(=N\n1c(/N=C/c2cccc(F)c2)c(C#N)c(-c2ccc([N+](=O)[O-])cc2)c(C#N)c1=O)c1nc2ccccc2[nH]1	25.4 µg/mL (≈ 46.6 µM)	100 µg/mL (≈ 184 µM)	100 µg/mL (≈ 184 µM)	125 µg/mL (≈ 230 µM)	23.6 µg/mL (≈ 43.4 µM)	250 µg/mL (≈ 459 µM)	–	–	–
